Source: PubChem BioAssay
Compounds with a hit are over-represented: about 9.4% of the library has one in this group of screens.
Lmaj promast – inhibitors of Leishmania major promastigote growth | Leishmania major promastigotes, resazurin fluorescence viability | inhibition, % at 10 µM | 9% of 200,000 active; in the data active = inhibition above about 50%;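 note: promastigotes grown with compound for 44 hours at 28 °C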
Mdm2 MdmX PPI – disrupts the human Mdm2-MdmX interaction; O15151+Q00987; AID 485346; inhibition, % at 8 µM; 3% of 330,000 active; SaOS-2 split-luciferase Mdm2/MdmX complementation, luminescence;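 active = inhibition of at least 50% at 8 µM in the primary screen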
Target sequence (O15151 whole entry, looked up): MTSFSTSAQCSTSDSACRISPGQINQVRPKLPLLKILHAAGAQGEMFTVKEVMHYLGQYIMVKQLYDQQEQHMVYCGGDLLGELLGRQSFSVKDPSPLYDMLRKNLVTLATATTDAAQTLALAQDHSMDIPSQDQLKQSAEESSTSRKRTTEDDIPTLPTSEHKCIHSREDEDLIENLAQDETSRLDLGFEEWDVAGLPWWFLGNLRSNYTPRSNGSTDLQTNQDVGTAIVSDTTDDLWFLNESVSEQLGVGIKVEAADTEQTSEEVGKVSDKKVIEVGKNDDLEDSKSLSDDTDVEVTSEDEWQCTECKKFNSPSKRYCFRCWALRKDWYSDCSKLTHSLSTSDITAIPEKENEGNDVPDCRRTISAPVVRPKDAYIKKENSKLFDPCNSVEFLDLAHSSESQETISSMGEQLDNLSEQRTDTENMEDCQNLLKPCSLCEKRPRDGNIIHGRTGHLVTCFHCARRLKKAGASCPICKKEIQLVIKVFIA
Target sequence (Q00987 whole entry, looked up): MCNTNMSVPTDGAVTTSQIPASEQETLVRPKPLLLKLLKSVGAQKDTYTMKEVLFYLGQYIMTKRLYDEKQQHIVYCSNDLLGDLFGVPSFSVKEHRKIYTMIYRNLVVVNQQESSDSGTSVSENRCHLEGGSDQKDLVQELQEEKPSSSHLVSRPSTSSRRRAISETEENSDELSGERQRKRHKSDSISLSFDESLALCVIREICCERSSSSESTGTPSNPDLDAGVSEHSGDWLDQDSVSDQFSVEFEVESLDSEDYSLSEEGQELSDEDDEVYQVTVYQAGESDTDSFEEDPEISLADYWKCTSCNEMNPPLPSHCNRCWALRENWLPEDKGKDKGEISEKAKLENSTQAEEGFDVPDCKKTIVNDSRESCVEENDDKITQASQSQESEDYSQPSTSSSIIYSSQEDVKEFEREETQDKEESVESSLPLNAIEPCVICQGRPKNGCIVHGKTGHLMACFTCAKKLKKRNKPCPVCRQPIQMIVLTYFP
CSC inhib – blocks cancer stem cells; AID 2717; cancer stem cell-like cells viability, luminescence; 1.1% of 300,000 active; inhibition, % at 7.5 µM; in the data active = inhibition above about 75%; inconclusive = no clear call, values can overlap the other calls; tested in HMLE shEcad cells
Beta apoptosis – beta cell apoptosis inhibition; INS-1E cytokine-induced death, ATP luminescence, 48 h; percent of positive-control rescue, neutral wells zero; 0.8% of 300,000 active; protection from apoptosis, % (test concentration not listed);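 active = Every replicate reaches about 75%, or at least half do and their mean reaches it too, limit read from the data; inconclusive = At least half of replicates reach the limit but their mean does not; inactive = Under half of replicates reach the limit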;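 note: 0% = cytokine-treated negative control wells and 100% = positive control rescue; higher means more ATP so stronger rescue from cytokine killing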
SKKanGAS inh – inhibitors of SKKanGAS S. pyogenes growth in kanamycin (SK-promoter or general growth effect); BacTiter-Glo, 6 h; inhibition, % at 7.5 µM; 1.3% of 300,000 active; AID 1662;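 active = mean replicate score, as percent of positive control median, at least 50; inconclusive = mean below 50 but one replicate at or above 50; inactive = mean and every replicate below 50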;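 note: strain carries kanamycin resistance gene driven by streptokinase promoter and grows in 40 µg/ml kanamycin; loss of luminescence reflects streptokinase promoter inhibition or plain growth inhibition; 0% = median of DMSO wells and 100% = positive control at its reference dose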
T cruzi repl – T. cruzi replication inhibition. inhibition, % (concentration not given with the values). 1.4% of 300,000 active. T. cruzi beta-gal in NIH3T3, luminescence, 90 h. AID 1885;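 active = mean inhibition across valid replicates above about 55%, limit read from the data; inconclusive = mean below that limit but half or more replicates reach it; inactive = mean below it, under half of replicates reach it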;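 note: signal also drops with host cell toxicity which is not excluded here; 0% = plate median of DMSO wells and 100% = zero luminescence signal; higher percent means less beta-gal luminescence so fewer parasites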
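assay system = mouse NIH/3T3 fibroblasts infected with β-gal-expressing T. cruzi Tulahuen C4 | input = 5,000 NIH/3T3 host cells per well | buffer or medium = DMEM plus 2% FBS | timing = 3 h host attachment, then at least 90 h co-culture | measured by = GalScreen luminescence, 60 min | evaluation = luminescence reflecting intracellular parasite burden, expressed as percent inhibition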
Mdm2 MdmX conf – human Mdm2/MdmX binding inhibition, confirmed; AID 489028; luminescent assay; shares compounds with Mdm2 MdmX PPI; 55% of 10,000 active; inhibition, % at 8 µM; in the data active = inhibition above about 40%
Full FLuc ctr – inhibits full-length luciferase, flagging false Mdm2/MdmX hits | shares compounds with Mdm2 MdmX PPI | SaOS-2 full-length luciferase counterscreen, luminescence | inhibition, % at 8 µM | 77% of 6,200 active | AID 504607;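 active = mean inhibition at 8 µM reaching about 37%, which flags the compound as non-specific, limit read from the data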;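 note: p53-null SaOS-2 cells with luciferase driven by a doxycycline-inducible promoter; compound on cells about two nights before reading with doxycycline added after day one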
An asterisk follows results filed as active; ? = inconclusive; / = not tested or not shown.

SMILES | Lmaj promast | Mdm2 MdmX PPI | CSC inhib | Beta apoptosis | SKKanGAS inh | T cruzi repl | Mdm2 MdmX conf | Full FLuc ctr
CSc1ccc(S(=O)(=O)N2c3ccccc3CC2C)cc1 (stereo not given) | / | 53.2* | 38.5 | 6.0 | 22.5 | 16.6 | 54.2* | 65.1*
CCC(C(=O)O/N=C(\N)c1ccccc1)c1ccccc1 (stereo not given) | 8.1 | 34.8 | -5.3 | / | 27.8 | 13.3 | / | /
CCOC(=O)c1c(NC(=O)CCN2CCOCC2)sc2c1CC(C)(C)OC2 | -4.7 | -11.8 | 3.9 | -11.4 | 3.5 | 7.7 | / | /
C=CCOc1ccccc1/C=N/NC(=O)Cc1ccc(C)cc1 | / | -1.5 | 8.6 | 2.2 | 2.9 | -14.7 | / | /
COc1ccc(-n2ncc3c(N4CCN(c5cccc(C)c5C)CC4)ncnc32)cc1 | / | 76.7* | -4.9 | 15.1 | -0.4 | 13.2 | 21.3 | /
CSc1ncccc1C(=O)OCC(=O)NC1CCCCC1 | / | 1.7 | / | -4.0 | / | / | / | /
CC1CCN(c2ccc3c(c2)S(=O)(=O)c2cccc(C(=O)NC[C@@H]4CCCO4)c2C3=O)CC1 | / | 15.8 | / | 19.8 | / | / | / | /
COc1ccccc1OCCCn1cc(C#N)c2ccccc21 | 11.0 | 18.3 | 15.6 | -3.4 | 28.0 | 5.5 | / | /
C=CCc1ccc(OCCCOc2ccc(C(=O)O)cc2)c(OC)c1 | 4.7 | 21.0 | -7.4 | / | 6.6 | 6.2 | / | /
COc1ccc(CNCCC(c2ccccc2)c2ccc(OC(C)C)cc2)cc1OC (stereo not given) | / | 75.0* | 9.5 | 41.8 | 2.1 | 26.2 | 26.3 | /
O=C(CSc1nnc(-c2c[nH]c3ccccc23)n1CC1CCCO1)Nc1ccc2c(c1)OCCO2 (stereo not given) | 10.7 | 31.0 | -3.0 | 1.6 | -2.5 | -5.0 | / | /
Nc1c(N(CCC2=CCCCC2)C(=O)COc2ccc(F)cc2)c(=O)[nH]c(=O)n1Cc1ccccc1 | / | 53.2* | 73.8 | 97.0* | / | / | 10.6 | /
Brc1ccc2c(c1)OCCOCCOc1cc(Br)ccc1OCCOCCOCCO2 | 100.5* | 74.0* | 6.3 | 19.2 | 0.8 | 64.9* | 39.5 | 59.7*
CCCCn1c(N)c(N(CC)C(=O)CSc2nnnn2-c2cc(C)ccc2C)c(=O)[nH]c1=O | 24.2 | 10.8 | 12.4 | -0.8 | 3.3 | -3.2 | / | /
N#CC1=C(N)Oc2cc(N)ccc2C1c1cccc(F)c1 (stereo not given) | / | 54.2* | 49.6 | 6.2 | 1.6 | 4.3 | 43.9* | 65.1*
COCCOc1cc(NC(=O)c2sccc2Oc2ccc([N+](=O)[O-])cc2F)c(Cl)cc1Cl | 30.6 | 38.0 | 25.6 | / | 9.7 | 36.6 | / | /
CC(C)(C)N1C(=O)c2ccc(C(=O)Nc3ccc(O)cc3)cc2C1=O | / | 9.6 | 13.2 | -1.6 | -3.4 | 3.4 | / | /
C[C@H]1NC(=O)[C@@]2(C)[C@H](c3ccccc3)[C@H]3COc4ccccc4[C@@H]3N2C1=O | / | 8.3 | -12.2 | 1.7 | / | / | / | /
Cc1ccc(-c2cc(C(F)F)n3ncc(C(=O)N4CCc5ccccc54)c3n2)cc1 | 17.6 | 60.8* | 66.8 | 14.1 | 17.5 | 1.3 | 64.2* | 56.7*
CC(NC(=O)COc1ccc(N(C)S(=O)(=O)c2ccccc2)cc1)c1ccccc1 (stereo not given) | 22.4 | 15.6 | 1.4 | 4.8 | 5.5 | 1.6 | / | /
CCOC(=O)C1=C(CC)Nc2ccccc2N=C1NC(=O)Nc1ccc(Cl)c(Cl)c1 | 96.9* | 94.1* | -3.3 | 62.8 | 93.2* | 60.9* | 80.4* | 39.2*
CC(C)n1cc(/C=C/c2cc[n+](C)cc2)c2ccccc21 | / | 63.4* | / | / | -2.9 | 45.4 | 24.9 | /
COc1ccc(-n2ncc3c(N4CCCCC4)ncnc32)cc1 | 7.8 | 87.1* | -0.5 | 14.5 | -4.3 | 3.1 | 85.7* | 73.0*
Nc1cccc(C(=O)OCC(=O)Nc2cccc3c2C(=O)c2ccccc2C3=O)c1 | 43.3 | -4.8 | 43.8 | 15.0 | 0.5 | -2.9 | / | /
O=C(COC(=O)c1ccccc1)Nc1cccc(S(=O)(=O)NC2=NCCCCC2)c1 | -3.0 | -17.4 | 5.6 | -4.3 | 6.9 | -7.4 | / | /
SMILES | Lmaj promast | Mdm2 MdmX PPI | CSC inhib | Beta apoptosis | SKKanGAS inh | T cruzi repl | Mdm2 MdmX conf | Full FLuc ctr
Nc1c(Cl)cc(-c2csc(N3CCCC3c3nc4cc(Cl)c(N5CCCCC5)cc4n3CCOCCO)n2)cc1Cl (stereo not given) | / | 1.4 | 19.4 | 0.1 | 20.2 | 18.6 | / | /
O=C(O)c1cccc(Nc2nc(-c3cccnc3)nc3ccccc23)c1 | -5.4 | -5.7 | -8.3 | -2.3 | 15.7 | -10.4 | / | /
Cc1cnc(C(=O)OCC(=O)Nc2cccc(S(=O)(=O)N3CCOCC3)c2)cn1 | / | 6.7 | -12.3 | 0.4 | / | / | / | /
CC(=O)Nc1ccc(NC(=O)CSc2nnnn2-c2ccc3c(c2)OCCO3)cc1 | -6.8 | 51.5* | 0.2 | 0.8 | 6.8 | -3.1 | 3.6 | /
CCCCN(CC)CCCNC(=O)c1cn(CC)c2ccc(S(=O)(=O)N3CCc4ccccc4C3)cc2c1=O | 98.3* | 56.9* | -1.8 | 2.4 | 1.8 | 52.4 | 22.5 | /
COC(=O)c1ccccc1NC(=O)C/C(C)=N/NC(=O)Cc1ccc(Cl)cc1 | / | 6.2 | / | -6.0 | -8.9 | -5.7 | / | /
CCC1=Nc2cc(C(=O)NCC3CCCO3)ccc2Sc2ccc(Cl)cc21 (stereo not given) | / | 64.7* | 58.1 | 16.4 | 7.4 | 22.5 | 55.0* | 44.8*
Cc1onc(-c2ccccc2)c1C(=O)OCC(=O)N(C)c1c(N)n(Cc2ccccc2)c(=O)[nH]c1=O | / | -2.0 | 6.1 | 1.1 | -3.5 | -8.9 | / | /
CCN1/C(=C/C(C)=O)Sc2ccc(OC)cc21 | -5.3 | 24.1 | -3.8 | -1.3 | 1.1 | 8.4 | / | /
COc1cccc(/C=C2\SC(=S)N(CCC(=O)NCCc3ccc(O)cc3)C2=O)c1 | / | 99.5* | 50.9 | -18.7 | 5.7 | -20.6 | 84.0* | 35.4
Cc1ccc(Nc2cc(C)nn2-c2nc(C)cc(=O)[nH]2)cc1 | 100.5* | 97.8* | 92.7* | 98.2* | 92.0* | 56.0* | 99.7* | 1.6
COC(=O)Nc1ccc(S(=O)(=O)N2CCCc3cccc(O)c32)cc1 | -0.8 | 55.1* | 49.3 | 10.0 | -0.3 | 1.2 | 52.1* | 62.6*
O=C(CCSc1ccccc1)Nc1nnc(-c2ccccc2)o1 | -2.8 | -1.3 | 1.1 | -0.8 | 26.0 | -12.0 | / | /
COC(=O)Nc1ccc(S(=O)(=O)N2CCCc3ccccc32)cc1 | 41.6 | 54.7* | 80.1* | 27.3 | 7.7 | -73.4 | 48.8* | 56.0*
CC(=O)OC1CC2(C)C(=O)CCC2C2CCc3cc(O)ccc3C12 (stereo not given) | 9.0 | 26.5 | 0.3 | 4.0 | 6.4 | 13.3 | / | /
COc1ccc2c(c1)C(=O)[C@H](O)[C@@H](c1ccc(OC)c(Br)c1)O2 | 98.8* | 70.7* | 108.3* | 109.4* | 15.4 | 13.7 | -6.4 | /
CC1CCN(CCOCCOc2ccc(Br)cc2Cl)CC1 | 98.9* | 52.5* | / | -6.9 | 0.6 | 45.5 | 19.6 | /
COc1ccc(/C=C/C(=O)NCCc2ccc(OC)c(OC)c2)cc1 | 43.2 | -1.7 | -0.4 | -1.0 | -2.8 | 1.8 | / | /
